The record followed here is ChEMBL document CHEMBL1781898, “Orally active achiral N-hydroxyformamide inhibitors of ADAM-TS4 (aggrecanase-1) and ADAM-TS5 (aggrecanase-2) for the treatment of osteoarthritis” (Bioorg Med Chem Lett, 2011).

Structures are written as SMILES.

The target of data set [1] is T1, A disintegrin and metalloproteinase with thrombospondin motifs 5 (Homo sapiens, UniProt Q9UNA0).
T1 sequence (Q9UNA0 whole entry): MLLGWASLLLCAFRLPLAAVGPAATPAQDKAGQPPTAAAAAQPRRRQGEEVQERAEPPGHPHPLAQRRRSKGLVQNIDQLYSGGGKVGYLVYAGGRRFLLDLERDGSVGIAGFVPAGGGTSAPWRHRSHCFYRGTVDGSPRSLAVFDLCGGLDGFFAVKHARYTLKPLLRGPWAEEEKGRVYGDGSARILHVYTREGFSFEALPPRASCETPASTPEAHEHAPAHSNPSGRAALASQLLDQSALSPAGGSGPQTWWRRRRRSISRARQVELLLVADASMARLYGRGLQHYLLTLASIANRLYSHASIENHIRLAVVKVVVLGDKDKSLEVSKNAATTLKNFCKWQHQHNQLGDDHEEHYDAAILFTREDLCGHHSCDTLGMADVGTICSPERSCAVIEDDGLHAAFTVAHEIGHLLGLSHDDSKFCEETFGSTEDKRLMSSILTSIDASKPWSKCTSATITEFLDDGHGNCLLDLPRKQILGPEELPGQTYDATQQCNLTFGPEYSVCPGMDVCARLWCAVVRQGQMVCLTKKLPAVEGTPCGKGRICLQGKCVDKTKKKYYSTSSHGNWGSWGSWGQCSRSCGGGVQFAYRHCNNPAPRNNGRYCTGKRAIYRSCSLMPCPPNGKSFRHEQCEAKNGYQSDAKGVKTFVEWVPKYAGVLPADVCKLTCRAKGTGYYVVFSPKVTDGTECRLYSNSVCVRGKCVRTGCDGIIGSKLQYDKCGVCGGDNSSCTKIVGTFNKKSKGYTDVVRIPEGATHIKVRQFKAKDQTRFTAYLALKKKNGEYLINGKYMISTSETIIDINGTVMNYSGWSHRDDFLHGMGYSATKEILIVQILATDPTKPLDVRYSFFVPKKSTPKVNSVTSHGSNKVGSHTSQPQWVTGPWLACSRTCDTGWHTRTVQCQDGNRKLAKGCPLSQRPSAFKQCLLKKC
The experiment in a line: Inhibition of ADAMTS-5 assessed as substrate cleavage after 16 hrs by fluorescence assay. A digest of the protocol: (§1)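 Enzyme inhibition IC50s derived from at least six measurements, standard errors normally <5% within an assay; a standard compound run to keep assay-to-assay variability within twofold.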

Data set [2] is described as follows: Clearance in rat at 2 mg/kg, iv and 3 to 10 mg/kg, po. The settings on record: in vivo. Format: ADME, organism-based.
Data set [3] in a line: Intrinsic clearance in human liver microsomes. Format: ADME, Microsome. A digest of the protocol:
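Human liver microsome metabolism; intrinsic clearance expressed as μL/min/mg, reported as mean of eight separate experiments.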
(Liver microsomes are a subcellular fraction often used to study metabolism.)

Data set [4] is described as follows: Oral bioavailability in rat. It counts as ADME, organism-based. The note with it: in vivo.
The target of another data set is Collagenase 3 (Homo sapiens, UniProt P45452). The experiment in a line: Inhibition of recombinant human MMP-13 assessed as substrate cleavage after 20 hrs by fluorescence assay. The method in brief:
as §1

The next data set has as its target T2, Cytochrome P450 1A2 (Homo sapiens, UniProt P05177).
T2 sequence (P05177 whole entry): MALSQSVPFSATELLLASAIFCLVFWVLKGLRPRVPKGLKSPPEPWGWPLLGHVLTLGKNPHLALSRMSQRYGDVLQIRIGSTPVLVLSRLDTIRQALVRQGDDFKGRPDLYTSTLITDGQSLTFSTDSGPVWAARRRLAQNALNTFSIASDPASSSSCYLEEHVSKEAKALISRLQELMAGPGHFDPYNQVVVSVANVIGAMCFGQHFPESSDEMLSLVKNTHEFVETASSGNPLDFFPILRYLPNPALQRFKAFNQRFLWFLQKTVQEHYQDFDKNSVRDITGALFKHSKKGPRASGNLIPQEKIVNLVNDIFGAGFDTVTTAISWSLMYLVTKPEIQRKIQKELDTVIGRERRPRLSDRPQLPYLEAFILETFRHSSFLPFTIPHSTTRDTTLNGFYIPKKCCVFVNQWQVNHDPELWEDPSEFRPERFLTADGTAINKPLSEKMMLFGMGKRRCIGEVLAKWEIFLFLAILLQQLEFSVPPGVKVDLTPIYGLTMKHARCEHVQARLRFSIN
Nature of the data set: Inhibition of CYP1A2. Format: ADME. The method in brief:
(§2)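 Inhibition of cytochrome P450 isoforms 1A2, 2C9, 2C19, 2D6 and 3A4, reported as pIC50.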

Data set [5] in a line: Free drug level in dog. It counts as ADME, organism-based, Canis lupus familiaris. The note with it: in vivo.
Data set [6] is described as follows: Volume of distribution at steady state in rat at 2 mg/kg, iv. The settings on record: in vivo, read-out: Vdss. Format: ADME, organism-based. Further details: dose 2 mg/kg, route intravenous. A digest of the protocol: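 Rat iv PK: 2 mg/kg iv, n = 2 animals; clearance, half-life and Vdss determined.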
Data set [7] can be described thus: Half life in rat at 2 mg/kg, iv and 3 to 10 mg/kg, po. The settings on record: in vivo. It counts as ADME, organism-based.
The next data set addresses Cytochrome P450 3A4 (Homo sapiens, UniProt P08684). Nature of the data set: Inhibition of CYP3A4. Format: ADME. The method in brief:
as §2

Data set [8] is described as follows: Free drug level in rat. Format: ADME, organism-based. The note with it: in vivo.
The nature of data set [9]: Volume of distribution at steady state in dog at 1 mg/kg, iv and 1 mg/kg, po. Format: ADME, organism-based, Canis lupus familiaris. The note with it: in vivo, read-out: Vdss.
A short description of data set [10]: Absolute bioavailability in rat. It counts as ADME, organism-based. The note with it: in vivo.
The nature of data set [11]: Intrinsic clearance in human hepatocytes measured per million cells. Format: ADME, cell-based, Liver, Hepatocyte. The method in brief:
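Human hepatocyte metabolism; intrinsic clearance expressed as μL/min/10⁶ cells, reported as mean of six separate experiments.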

Another data set has as its target Cytochrome P450 2C9 (Homo sapiens, UniProt P11712). The experiment in a line: Inhibition of CYP2C9. Format: ADME. The method in brief: as §2
Data set [12] in a line: Half life in dog at 1 mg/kg, iv and 1 mg/kg, po. The note with it: in vivo. Format: ADME, organism-based, Canis lupus familiaris.
Data set [13] addresses Matrix metalloproteinase-14 (Homo sapiens, UniProt P50281). Nature of the data set: Inhibition of recombinant human MMP-14 assessed as substrate cleavage after 20 hrs by fluorescence assay. A digest of the protocol:
as §1

A short description of data set [14]: Apparent permeability across apical to basolateral side in human Caco2 cells at 10 uM. It counts as ADME, cell-based. The settings on record: Caco-2. (Caco-2 cells form a polarised layer with tight junctions and transporters.)

Chain of Cytochrome P450 3A4 (P08684 whole entry): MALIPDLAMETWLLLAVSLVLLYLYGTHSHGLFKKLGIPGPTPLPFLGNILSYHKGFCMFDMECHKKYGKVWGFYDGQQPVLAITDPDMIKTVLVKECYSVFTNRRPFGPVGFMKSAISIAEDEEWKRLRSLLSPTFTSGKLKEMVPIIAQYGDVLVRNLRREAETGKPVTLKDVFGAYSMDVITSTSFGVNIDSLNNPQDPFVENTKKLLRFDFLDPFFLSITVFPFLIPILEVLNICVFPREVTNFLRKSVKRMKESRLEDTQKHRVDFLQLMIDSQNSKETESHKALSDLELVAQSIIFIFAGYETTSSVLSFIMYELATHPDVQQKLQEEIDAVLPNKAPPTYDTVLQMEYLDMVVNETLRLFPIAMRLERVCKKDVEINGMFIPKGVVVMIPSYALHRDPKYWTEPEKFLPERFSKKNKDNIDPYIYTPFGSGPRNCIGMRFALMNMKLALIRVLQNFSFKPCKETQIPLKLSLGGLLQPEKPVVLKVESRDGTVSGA
Chain of Cytochrome P450 2C9 (P11712 whole entry): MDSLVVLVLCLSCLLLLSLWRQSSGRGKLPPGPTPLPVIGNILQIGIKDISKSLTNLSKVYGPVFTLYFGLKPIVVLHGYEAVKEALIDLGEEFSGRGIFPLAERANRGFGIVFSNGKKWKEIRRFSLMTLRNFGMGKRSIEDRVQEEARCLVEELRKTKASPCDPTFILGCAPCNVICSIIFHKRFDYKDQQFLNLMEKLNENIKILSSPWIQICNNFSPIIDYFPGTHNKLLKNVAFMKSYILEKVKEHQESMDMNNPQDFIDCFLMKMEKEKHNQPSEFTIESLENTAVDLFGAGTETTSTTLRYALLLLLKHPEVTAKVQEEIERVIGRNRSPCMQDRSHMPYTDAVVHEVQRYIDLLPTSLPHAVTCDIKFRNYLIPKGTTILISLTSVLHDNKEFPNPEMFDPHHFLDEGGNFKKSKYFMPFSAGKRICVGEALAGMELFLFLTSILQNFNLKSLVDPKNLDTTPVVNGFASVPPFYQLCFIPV

In the case of `Cc1noc(C)c1CCC1CCN(S(=O)(=O)CC2(N(O)C=O)CCOCC2)CC1`, the IC50 – broadly, the concentration that inhibits the measured activity by half – in [1] is 0.86 µM; at Collagenase 3, above 31 µM; in data set [13] it was above 23 µM. In data set [2], this compound returned a clearance of 24 mL/min/kg. Also, in data set [3], the microsomal CLint (in general, a measure of how fast metabolising enzymes remove a compound, apart from limits set by blood flow) was 3.1 µL/min/mg. The bioavailability in [4] and in data set [10] was 45% each time. The “inhibition (INH)” value against Cytochrome P450 1A2, at Cytochrome P450 3A4 and at Cytochrome P450 2C9 was “Not Active” throughout. The fraction unbound in data set [5] and in data set [8] was above 0.5 in each case. In addition, the Vd came to 3 L/kg in data set [6] and 10.9 L/kg in [9]. Also, the results for the half-life in [7] and in data set [12] were 8.9 h and 19.1 h, respectively. Moreover, in data set [11], the hepatocyte CLint (commonly the capacity of the preparation to metabolise the compound, expressed as a volume cleared per time) was below 2 µL/min/1e6 cells. Besides, the Papp A→B (in general, how fast a substance crosses the layer from the apical side) at 10 µM in [14] came to 8.3 ×10⁻⁶ cm/s.
